The record followed here is ChEMBL document CHEMBL4145605, “Evodialones A and B: Polyprenylated Acylcyclopentanone Racemates with a 3-Ethyl-1,1-diisopentyl-4-methylcyclopentane Skeleton from Evodia lepta” (2018).

Each structure is given as a SMILES string. ≈ marks a conversion by molar mass, not a printed value.

Holding throughout (assay type): functional
One test deals with Pichia kudriavzevii. Description: Antifungal activity against Candida krusei ATCC 6258 measured after 48 hrs by turbidimetric method. To be noted: ATCC 6258, 48 h. The essentials:
(§1)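 In vitro panel of four Gram-positive bacteria, three Gram-negative bacteria and six fungal strains. Activity is reported as MIC in μM. Culture and assay protocols follow an earlier method, with details in the Supporting Information.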

The next test concerns Klebsiella pneumoniae. The experiment in a line: Antibacterial activity against Klebsiella pneumoniae ATCC 700603 measured after 16 hrs by turbidimetric method. To be noted: Klebsiella pneumoniae, 700603, 16 h. The essentials:
as §1

In another test the test system is Escherichia coli. The experiment in a line: Antibacterial activity against Escherichia coli ATCC 25922 measured after 16 hrs by turbidimetric method. To be noted: ATCC 25922, 16 h. Put shortly:
as §1

The next test deals with Clavispora lusitaniae. Description: Antifungal activity against Candida lusitaniae ATCC 34449 measured after 48 hrs by turbidimetric method. To be noted: ATCC 34449, 48 h. Put shortly: as §1
In test [1] the test system is Staphylococcus epidermidis. The experiment in a line: Antibacterial activity against Staphylococcus epidermidis ATCC 12228 measured after 16 hrs by turbidimetric method. To be noted: ATCC 12228, 16 h. The essentials: as §1
For a further test, the system named is Staphylococcus aureus. Description: Antibacterial activity against Staphylococcus aureus ATCC 25923 measured after 16 hrs by turbidimetric method. To be noted: ATCC 25923, 16 h. Put shortly: as §1
Another test concerns Candida parapsilosis. Description: Antifungal activity against Candida parapsilosis ATCC 22019 measured after 48 hrs by turbidimetric method. To be noted: Lodderomyces parapsilosis, ATCC 22019, 48 h. Put shortly: as §1
A further test deals with Enterobacter cloacae. The experiment in a line: Antibacterial activity against Enterobacter cloacae ATCC 700323 measured after 16 hrs by turbidimetric method. To be noted: ATCC 700323, 16 h. Put shortly:
as §1

The test system of another test is Bacillus subtilis. The experiment in a line: Antibacterial activity against Bacillus subtilis ATCC 21332 measured after 16 hrs by turbidimetric method. To be noted: ATCC 21332, 16 h. The essentials: as §1
In another test the test system is Nakaseomyces glabratus. The experiment in a line: Antifungal activity against Candida glabrata ATCC 2001 measured after 48 hrs by turbidimetric method. To be noted: CBS 138, 48 h. Put shortly: as §1
For the next test, the system named is Enterococcus faecalis. Description: Antibacterial activity against Enterococcus faecalis ATCC 29212 measured after 16 hrs by turbidimetric method. To be noted: ATCC 29212, 16 h. Put shortly: as §1
In test [2] the test system is Meyerozyma guilliermondii. Description: Antifungal activity against Candida guilliermondii ATCC 6260 measured after 48 hrs by turbidimetric method. To be noted: ATCC 6260, 48 h. Put shortly: as §1
A further test relates to Candida albicans. Description: Antifungal activity against Candida albicans ATCC 60193 measured after 48 hrs by turbidimetric method. To be noted: ATCC 60193, 48 h. The essentials: as §1

In general, MIC refers to the least concentration at which growth counts as inhibited. As to `COC(=O)[C@@]1(O)C(=O)[C@@]2(CC=C(C)C)C[C@H](O)C(C)(C)OC2=C1C(C)=O`, the MIC against Pichia kudriavzevii was 137 µM (≈ 50.1 µg/mL); in the test on Klebsiella pneumoniae it was more than 200 µM; in the test with Escherichia coli, more than 200 µM; in the test with Clavispora lusitaniae, 68.3 µM (≈ 25 µg/mL); in test [1], more than 200 µM; against Staphylococcus aureus, more than 200 µM. For the same compound, the MIC with Candida parapsilosis was 17.1 µM (≈ 6.27 µg/mL); against Enterobacter cloacae, more than 200 µM; against Bacillus subtilis it was more than 200 µM; against Nakaseomyces glabratus it was 34.2 µM (≈ 12.5 µg/mL); with Enterococcus faecalis, more than 200 µM; in test [2], 34.2 µM (≈ 12.5 µg/mL). In the test with Candida albicans, this compound yielded a minimal inhibitory concentration (MIC) of 137 µM (≈ 50.1 µg/mL).

Turning to `COC(=O)[C@@]1(O)C(=O)[C@@]2(CC=C(C)C)C[C@@H](O)C(C)(C)OC2=C1C(C)=O`, the MIC (against Pichia kudriavzevii; with Klebsiella pneumoniae; against Escherichia coli; in the test on Clavispora lusitaniae; in test [1]; against Staphylococcus aureus) was more than 200 µM throughout. Also, the MIC (in the test on Candida parapsilosis; with Enterobacter cloacae; against Bacillus subtilis; against Nakaseomyces glabratus; with Enterococcus faecalis; in test [2]) was more than 200 µM throughout. In the test on Candida albicans, this compound showed an MIC of more than 200 µM.

In the case of `COC(=O)[C@]1(O)C(=O)[C@]2(CC=C(C)C)C[C@@H](O)C(C)(C)OC2=C1C(C)=O`, the MIC against Pichia kudriavzevii was 137 µM (≈ 50.1 µg/mL); in the test with Klebsiella pneumoniae, more than 200 µM; with Escherichia coli, more than 200 µM; against Clavispora lusitaniae, 68.3 µM (≈ 25 µg/mL); in test [1], more than 200 µM; with Staphylococcus aureus, more than 200 µM. Also, the minimal inhibitory concentration (MIC) with Candida parapsilosis is 17.1 µM (≈ 6.27 µg/mL); in the test on Enterobacter cloacae, more than 200 µM; in the test with Bacillus subtilis it was more than 200 µM; against Nakaseomyces glabratus, 34.2 µM (≈ 12.5 µg/mL); against Enterococcus faecalis it was more than 200 µM; in test [2], 68.3 µM (≈ 25 µg/mL). Also, the minimum inhibitory concentration (MIC) in the test on Candida albicans was determined as 137 µM (≈ 50.1 µg/mL).

Consider `C[C@@H]1[C@H](O)[C@@H](C)/C=C/C=C/C=C/C=C/C=C/C=C/C=C/[C@H](O[C@@H]2O[C@H](C)[C@@H](O)[C@H](N)[C@@H]2O)C[C@@H]2O[C@](O)(C[C@@H](O)C[C@@H](O)[C@H](O)CC[C@@H](O)C[C@@H](O)CC(=O)O[C@H]1C)C[C@H](O)[C@H]2C(=O)O` [AMPHOTERICIN B], for which the MIC in the test with Pichia kudriavzevii was less than 0.5 µM; with Clavispora lusitaniae it was 8.7 µM (≈ 8.04 µg/mL); with Candida parapsilosis, less than 0.5 µM; against Nakaseomyces glabratus it was less than 0.5 µM; in [2] it was less than 0.5 µM; with Candida albicans, less than 0.5 µM.
